Measurements published in ChEMBL document CHEMBL5230166, “Novel quinoline-piperazine hybrids: the design, synthesis and evaluation of antibacterial and antituberculosis properties” (RSC Med Chem, 2023).
Converted amounts (≈) assume the structure as drawn.

Columns and labels:
Assay type in all cases: functional
[1] = test system: Klebsiella pneumoniae; experiment: Antibacterial activity against clinical isolate Klebsiella pneumoniae AB 356 assessed as inhibition of bacterial growth incubated for 22 to 24 hrs; details: time 22-24 hrs
[2] = test system: Acinetobacter baumannii; experiment: Antibacterial activity against clinical isolate Acinetobacter baumannii BAA 747 assessed as inhibition of bacterial growth incubated for 22 to 24 hrs; details: time 22-24 hrs
[3] = test system: Enterococcus faecium; experiment: Antibacterial activity against Enterococcus faecium ATCC 49624 assessed as inhibition of bacterial growth incubated for 22 to 24 hrs; details: time 22-24 hrs
In short: (§1)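 Broth MIC referenced to an earlier protocol. Inocula come from mid-log cultures sub-cultured on soybean casein digest agar, adjusted to McFarland (~10⁸ CFU/mL), then diluted to ~10⁵ CFU/mL. Compounds and controls are serially diluted from 64 to 0.03 µg/mL. Tested in triplicate, read after 22–24 h at 37 °C. MIC is the lowest concentration with no visible growth.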

[4] = test system: Staphylococcus aureus; experiment: Antibacterial activity against methicillin sensitive Staphylococcus aureus ATCC 29213 assessed as inhibition of bacterial growth incubated for 22 to 24 hrs; details: time 22-24 hrs; in short: as §1
[5] = test system: Staphylococcus aureus; experiment: Antibacterial activity against methicillin resistant Staphylococcus aureus ATCC 33591 assessed as inhibition of bacterial growth incubated for 22 to 24 hrs; details: time 22-24 hrs
In short: (§2)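 Broth microdilution MIC. Strains were subcultured on Soybean Casein Digest Agar, and inocula were taken from mid-log culture, adjusted to McFarland (~10⁸ CFU/mL), then diluted to ~10⁵ CFU/mL. Serial dilutions ran from 64 to 0.03 µg/mL. Plates were incubated 22–24 h at 37 °C, in triplicate. MIC was the lowest concentration with no visible growth.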

[6] = test system: Mycobacterium tuberculosis; experiment: Antibacterial activity against Mycobacterium tuberculosis H37Rv ATCC 25618 assessed as inhibition of bacterial growth incubated for 2 days by CLSI protocol based broth microdilution method; details: H37Rv ATCC 25618, 48 h, time 2 day
[7] = test system: Escherichia coli; experiment: Antibacterial activity against clinical isolate Escherichia coli AB 117 assessed as inhibition of bacterial growth incubated for 22 to 24 hrs; details: time 22-24 hrs
[8] = test system: Pseudomonas aeruginosa; experiment: Antibacterial activity against clinical isolate Pseudomonas aeruginosa AB 645 assessed as inhibition of bacterial growth incubated for 22 to 24 hrs; details: time 22-24 hrs
[9] = test system: Staphylococcus epidermidis; experiment: Antibacterial activity against clinical isolate methicillin resistant Staphylococcus epidermidis AB 735 assessed as inhibition of bacterial growth incubated for 22 to 24 hrs; details: time 22-24 hrs
[10] = test system: Enterococcus faecalis; experiment: Antibacterial activity against vancomycin resistant Enterococcus faecalis ATCC 700802 assessed as inhibition of bacterial growth incubated for 22 to 24 hrs; details: time 22-24 hrs; in short: as §2
[11] = test system: Mycolicibacterium smegmatis; experiment: Antibacterial activity against Mycobacterium smegmatis ATCC 607 assessed as inhibition of bacterial growth incubated for 2 days by CLSI protocol based broth microdilution method; details: ATCC 607, 48 h, time 2 day
In short: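 CLSI broth microdilution in Middlebrook 7H9 with 10% ADC. Compounds are dissolved in DMSO at 4.0 mg/mL (stock) and serially diluted from 64 to 0.015 µg/mL. Inoculum is ~10⁵ CFU/mL, checked by plating on 7H11 agar. Rifampin and levofloxacin are positive controls; drug-free broth with DMSO is the negative control. Growth inhibition is read after 2 days at 37 °C as MIC.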

[12] = test system: Moraxella catarrhalis; experiment: Antibacterial activity against Moraxella catarrhalis ATCC 25238 assessed as inhibition of bacterial growth incubated for 22 to 24 hrs; details: time 22-24 hrs; in short: as §1

Structure (SMILES)	MIC [1]	MIC [2]	MIC [3]	MIC [4]	MIC [5]	MIC [6]	MIC [7]	MIC [8]	MIC [9]	MIC [10]	MIC [11]	MIC [12]
COc1cc(CN2CCN(C(=O)c3cccc(F)c3)CC2)nc2ccc(F)cc12	> 64 µg/mL	> 64 µg/mL	> 64 µg/mL	> 64 µg/mL	> 64 µg/mL	> 64 µg/mL	> 64 µg/mL	> 64 µg/mL	> 64 µg/mL	> 64 µg/mL	> 64 µg/mL	> 64 µg/mL
COc1ccc2nc(CN3CCN(S(=O)(=O)c4c(C)cc(C)cc4C)CC3)cc(OC)c2c1	> 64 µg/mL	> 64 µg/mL	> 64 µg/mL	> 64 µg/mL	> 64 µg/mL	> 64 µg/mL	> 64 µg/mL	> 64 µg/mL	> 64 µg/mL	> 64 µg/mL	> 64 µg/mL	> 64 µg/mL
COc1cc(CN2CCN(C(=O)c3ccccc3C)CC2)nc2ccc(F)cc12	> 64 µg/mL	> 64 µg/mL	> 64 µg/mL	> 64 µg/mL	> 64 µg/mL	> 64 µg/mL	> 64 µg/mL	> 64 µg/mL	> 64 µg/mL	> 64 µg/mL	> 64 µg/mL	> 64 µg/mL
COc1ccc2nc(CN3CCN(C(=O)c4c(Cl)cccc4Cl)CC3)cc(OC)c2c1	> 64 µg/mL	> 64 µg/mL	> 64 µg/mL	> 64 µg/mL	> 64 µg/mL	> 64 µg/mL	> 64 µg/mL	> 64 µg/mL	> 64 µg/mL	> 64 µg/mL	> 64 µg/mL	> 64 µg/mL
COc1ccc2nc(CN3CCN(C(=O)c4ccccc4F)CC3)cc(OC)c2c1	> 64 µg/mL	> 64 µg/mL	> 64 µg/mL	> 64 µg/mL	> 64 µg/mL	> 64 µg/mL	> 64 µg/mL	> 64 µg/mL	> 64 µg/mL	> 64 µg/mL	> 64 µg/mL	> 64 µg/mL
COc1cc(CN2CCN(S(=O)(=O)c3ccc(NC(C)=O)cc3)CC2)nc2ccc(F)cc12	> 64 µg/mL	> 64 µg/mL	> 64 µg/mL	> 64 µg/mL	> 64 µg/mL	> 64 µg/mL	> 64 µg/mL	> 64 µg/mL	64 µg/mL (≈ 135 µM)	> 64 µg/mL	> 64 µg/mL	32 µg/mL (≈ 67.7 µM)
COc1cc(CN2CCN(S(=O)(=O)c3ccc(Cl)cc3Cl)CC2)nc2ccc(F)cc12	> 64 µg/mL	> 64 µg/mL	> 64 µg/mL	> 64 µg/mL	> 64 µg/mL	> 64 µg/mL	> 64 µg/mL	> 64 µg/mL	> 64 µg/mL	> 64 µg/mL	> 64 µg/mL	> 64 µg/mL
COc1cccc(C(=O)N2CCN(Cc3cc(OC)c4cc(OC)ccc4n3)CC2)c1	> 64 µg/mL	> 64 µg/mL	> 64 µg/mL	> 64 µg/mL	> 64 µg/mL	> 64 µg/mL	> 64 µg/mL	> 64 µg/mL	> 64 µg/mL	> 64 µg/mL	> 64 µg/mL	> 64 µg/mL
COc1ccc2nc(CN3CCN(S(=O)(=O)c4ccc(NC(C)=O)cc4)CC3)cc(OC)c2c1	> 64 µg/mL	> 64 µg/mL	> 64 µg/mL	> 64 µg/mL	> 64 µg/mL	> 64 µg/mL	> 64 µg/mL	> 64 µg/mL	> 64 µg/mL	> 64 µg/mL	> 64 µg/mL	> 64 µg/mL
